For test [1], the species on record is Rattus norvegicus. Description: Antiallergic activity against IgE-mediated passive cutaneous anaphylaxis (PCA) in rats. The test is classed as functional. The essentials: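 Female Sprague–Dawley rats (90–125 g), fasted overnight, were sensitized with id injections of graded concentrations of IgE against egg albumin. Compound was given orally at 100 mg (base)/kg in 0.5% gum tragacanth to 4 rats, 1 h before challenge. Skin bluing diameters were read 30 min later, and the shift of the antibody dose-response curve to the right was expressed in multiples of antibody concentration.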

The species entered for test [2] is Rattus norvegicus. Description: Antiallergic potency against IgE-mediated passive cutaneous anaphylaxis (PCA) in rats. The test is classed as functional. A digest of the protocol:
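Multiple-dose oral tests were run alongside aminophylline in female Sprague–Dawley rats (90–125 g). Bluing diameters were recorded 30 min after challenge, and activity was taken as the rightward shift of the antibody dose-response curve.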

Take `Cc1cc(N)nc(-c2ccncc2)n1`: the PCA shift in test [1] amounted to 10.2. On the same count and under the same terms, for `Cc1cc(NC(=O)NC(C)(C)C)nc(-c2ccncc2)n1` the value was 3.2; for `CCN(CC)C(=O)Nc1ccnc(-c2ccncc2)n1`, 8.9. Still for that read-out and setting: as for `CCNc1ccnc(-c2ccncc2)n1`, the figure is 8.4; as for `CC(C)(C)CNC(=O)Nc1ccnc(-c2ccncc2)n1`, 2.2; as for `Nc1ccnc(-c2ccccn2)n1`, 2.5. For the compound `CC(C)(C)OC(=O)Nc1ccnc(-c2ccncc2)n1`, the PCA shift in test [1] turned out to be 1.6. Regarding `CC(=O)C(=CNc1ccnc(-c2ccncc2)n1)C(C)=O`, the PCA shift in test [1] came to 5.6.

Consider `CC(C)(C)NC(=O)Nc1ccnc(-c2ccccn2)n1`, for which, in test [1], the PCA shift is recorded as 4.5.

Regarding `CCCCOC(=O)Nc1ccnc(-c2ccncc2)n1`, the PCA shift in test [1] was 3. Same read-out and setting: as for `CC(C)CC(=O)Nc1ccnc(-c2ccncc2)n1`, the figure is 5; as for `CC(C)NC(=O)N(C)c1ccnc(-c2ccncc2)n1`, over 10.

Turning to `CC(C)C(=O)Nc1ccnc(-c2ccncc2)n1`, the PCA shift in test [1] is recorded as 2.3.

Consider `CC(C)(C)NC(=O)Nc1ccnc(-c2cc[n+]([O-])cc2)n1`, for which the PCA shift in test [1] was 1.5. Still for that read-out and setting: as for `CN(C)c1ccnc(-c2ccncc2)n1`, the figure is 1.5. Still for that read-out and setting: for `CCCCCC(=O)Nc1ccnc(-c2ccncc2)n1` the value was 7; for `CCC(CC)NC(=O)Nc1ccnc(-c2ccncc2)n1.CS(=O)(=O)O.CS(=O)(=O)O`, 6.4. In test [2], `CC(C)(C)NC(=O)Nc1ccnc(-c2ccncc2)n1` gave a Potency of 3.9. In test [1], the PCA shift was over 10.

Consider `Cc1cc(O)nc(-c2ccncc2)n1`, for which, in test [1], the PCA shift turned out to be 2.8.

Turning to `CC(C)(C)NC(=O)Nc1ccnc(-c2cccnc2)n1`, the PCA shift in test [1] came to 5.8. Compound `CC(C)NC(=O)Nc1ccnc(-c2cccnc2)n1` came in with a Potency in test [2] of 1.6. In addition, the PCA shift in test [1] was over 10. As to `Nc1ccnc(-c2cc[n+]([O-])cc2)n1`, in test [1], the PCA shift amounted to 3.8. Same read-out and setting: for `CCO/C(O)=C(C#N)\C=N\c1ccnc(-c2ccncc2)n1` the value was 9.4; for `Cc1cnc(-c2ccncc2)nc1NC(=O)NC(C)(C)C`, 3.5; for `CC(C)(C)CC(=O)Nc1ccnc(-c2ccncc2)n1`, 2.2. Still for that read-out and setting: as for `CC1(C)OC(=O)C(/C=N/c2ccnc(-c3ccncc3)n2)=C(O)O1`, the figure is 2.2.

For the compound `CNC(=O)Nc1ccnc(-c2ccncc2)n1`, the Potency in test [2] is on record as 3.8. Besides, the PCA shift in test [1] is over 10. The like results for `CCNC(=O)Nc1ccnc(-c2ccncc2)n1` were, in that order, 7 and over 10. With `CCCCNc1ccnc(-c2ccncc2)n1`, the PCA shift in test [1] was determined as 7.6. Turning to `CCO/C(O)=C(\C=N\c1ccnc(-c2ccncc2)n1)C(C)=O`, the PCA shift in test [1] stood at 2.9. With `COC(=O)C(/C=N/c1ccnc(-c2ccncc2)n1)=C(\O)OC`, in test [2], the Potency came out at 5.8. In addition, in test [1], the PCA shift is on record as over 10. The like results for `CCNC(=O)Nc1ccnc(-c2cccnc2)n1` were, in that order, 4.8 and over 10. On the same counts, the results for `CC(C)(CO)NC(=O)Nc1ccnc(-c2ccncc2)n1` are 1 and over 10. With `Cc1cc(N(CCO)CCO)nc(-c2ccncc2)n1`, the PCA shift in test [1] is 6.3.

As for `CCCNC(=O)Nc1ccnc(-c2ccncc2)n1`, the PCA shift in test [1] was over 10. In the case of `CS(=O)(=O)O.CS(=O)(=O)O.Cc1cc(NN)nc(-c2ccncc2)n1`, in test [1], the PCA shift stood at 2. Same read-out and setting: for `CCCCN(C(=O)NC(C)C)c1ccnc(-c2ccncc2)n1.CS(=O)(=O)O.CS(=O)(=O)O` the value was 4.2.

In turn, `CCOC(=O)C(/C=N/c1ccnc(-c2cccnc2)n1)=C(\O)OCC` yielded a Potency in test [2] of 0.8. In test [1], the PCA shift is recorded as over 10. The like results for `CC(C)NC(=O)Nc1ccnc(-c2ccncc2)n1` were, in that order, 2.4 and over 10. Turning to `Cc1cc(N(C)C)nc(-c2ccncc2)n1.Cl.Cl`, the PCA shift in test [1] is recorded as 5. Same read-out and setting: for `CC(C)Nc1ccnc(-c2ccncc2)n1` the value was 9; for `Nc1ccnc(-c2ccncc2)n1`, 8.6. Still for that read-out and setting: for `CCOC(=O)C(/C=N/c1cc(C)nc(-c2ccncc2)n1)=C(/O)OCC` the value was 7.8; for `CCN(CC)c1cc(C)nc(-c2ccncc2)n1.Cl.Cl`, 2.2; for `CC(C)(C)C(=O)Nc1ccnc(-c2ccncc2)n1`, 4.2. Same read-out and setting: as for `CC(=O)Nc1ccnc(-c2ccncc2)n1`, the figure is 1.7; as for `CNc1cc(C)nc(-c2ccncc2)n1`, 4.9. For the compound `CCOC(=O)C(/C=N/c1ccnc(-c2ccccn2)n1)=C(\O)OCC.CS(=O)(=O)O`, the PCA shift in test [1] is 4.1. As to `CNc1ccnc(-c2ccncc2)n1`, the PCA shift in test [1] is on record as 7.4. Same read-out and setting: as for `Nc1ccnc(-c2cccnc2)n1`, the figure is 4.2. On the same count and under the same terms, for `CC(C)(C)Nc1ccnc(-c2ccncc2)n1` the value was 1.5. On the same count and under the same terms, for `CCCCNC(=O)Nc1ccnc(-c2cccnc2)n1` the value was 8.5.

Consider `CC(C)NC(=O)Nc1ccnc(-c2cc[n+]([O-])cc2)n1.CS(=O)(=O)O.CS(=O)(=O)O`, for which the Potency in test [2] came to 1.8. Further, the PCA shift in test [1] is 5.4. On the same counts, the results for `COC(=O)C(/C=N/c1ccnc(-c2cccnc2)n1)=C(\O)OC` are 2.9 and over 10. The like results for `CCCCNC(=O)Nc1ccnc(-c2ccncc2)n1` were, in that order, 2.4 and over 10. `CCOC(=O)C(/C=N/c1ccnc(-c2ccncc2)n1)=C(\O)OCC` came in with a Potency in test [2] of 2.4. The PCA shift in test [1] was over 10. With `CCO/C(O)=C(C#N)\C(C)=N\c1ccnc(-c2ccncc2)n1`, the PCA shift in test [1] is listed as 5.

In the case of `NC(=O)Nc1ccnc(-c2ccncc2)n1`, the PCA shift in test [1] is on record as 4.8. Same read-out and setting: as for `Cc1cc(Cl)nc(-c2ccncc2)n1`, the figure is 1.4; as for `CN(C(=O)NC(C)(C)C)c1ccnc(-c2ccncc2)n1`, 4.

(Values after ChEMBL document CHEMBL1122094, “Novel orally active inhibitors of passive cutaneous anaphylaxis in rats: N-[2-(4-pyridinyl)-4-pyrimidinyl]ureas and dialkyl [[[2-(4-pyridinyl)-4-pyrimidinyl]amino]methylene]malonates” (1982).)
